Shown are actives, neighbours in structure and some others; about 2.4% of the full set was active somewhere.
CTSL1 counter: counter-screen for PFM18AAP inhibitors: inhibitors of F. hepatica cathepsin L1; inhibition, % at 5.96 µM; recombinant F. hepatica cathepsin L1, Z-Leu-Arg-MCA fluorescence; 300,000 compounds, 0.49% hits;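 active means inhibition above the mean of all tested compounds plus 3 SD, set per screening campaign, cut at about 17% in these data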;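 further: 0% = plate median of test compound wells and 100% = 1 µM Z-Phe-Ala-diazomethylketone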
H9c2 protect: protects H9c2 cardiomyocytes from peroxide injury; H2O2 injury protection, ATPLite, 2 h; protection from H2O2 cell death, % at 20 µM; 360,000 compounds, 0.63% hits; AID 588492;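 active means compounds giving at least 50% protection of heart cells from peroxide-induced death in the single-dose screen, raw or plate-pattern-corrected value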;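 further: 0% = DMSO wells with peroxide and 100% = DMSO wells without peroxide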
T cruzi repl: blocks replication of Trypanosoma cruzi | AID 1885 | inhibition, % (concentration not given with the values) | T. cruzi beta-gal in NIH3T3, luminescence, 90 h | 300,000 compounds, 1.4% hits;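 active means mean inhibition across valid replicates above about 55%, limit read from the data; inconclusive means mean below that limit but half or more replicates reach it; inactive means mean below it, under half of replicates reach it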;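 further: signal also drops with host cell toxicity which is not excluded here; 0% = plate median of DMSO wells and 100% = zero luminescence signal; higher percent means less beta-gal luminescence so fewer parasites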
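Incubation – ≥90 h infection period, 3 h prior cell attachment · System – NIH/3T3 fibroblasts plus reporter T. cruzi · Doses – compound pinned at 50 nL/well, DMSO · Read-out basis – percent inhibition of parasite-derived β-gal signal · Signal – luminescent β-galactosidase signal after 60 min lysis · Also added – 5000 T. cruzi trypomastigotes/well · Medium – Low-serum DMEM with 2% FBS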
PP5 primary: PP5 (human) phosphatase inhibition; purified PP5c, OMFP substrate fluorescence; AID 1987; inhibition, % at 6.7 µM; 320,000 compounds, 0.18% hits;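 active means inhibition above the campaign's mean inhibition across all tested compounds plus 3 SD, cut at about 9.5% in these data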;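 further: 0% = DMSO only and 100% = 100 µM cantharidin control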
pCIP destab: p/CIP protein destabilization. Q05BA5. F442A p/CIP-EGFP cells, EGFP fluorescence, 16 h. decrease of EGFP signal, % at 10 µM. AID 1984. 290,000 compounds, 0.01% hits;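 active means EGFP signal decrease of at least 30% at 10 µM or well 3 SD below plate mean, unless failing retest; inactive means the rest, including hits failing retest or dose response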
JMJD2C inh: inhibitors of human GASC-1 (JMJD2C) demethylase | GST-JMJD2C(1-420) H3K9me3 demethylation, DELFIA europium | inhibition, % at 2.35 µM | 330,000 compounds, 0.069% hits | AID 2099;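 active means more than half of a compound's replicate wells show inhibition beyond 50%, single wells judged on their own value; inconclusive means some, but no more than half, of replicates pass 50% inhibition; inactive means no replicate passes 50% inhibition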;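 further: signal counts dimethyl H3K9 product captured on neutravidin plate; 0% = median of DMSO wells and 100% = 0.3 times that DMSO median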
Target sequence (Q9H3R0 1-420 limits assumed): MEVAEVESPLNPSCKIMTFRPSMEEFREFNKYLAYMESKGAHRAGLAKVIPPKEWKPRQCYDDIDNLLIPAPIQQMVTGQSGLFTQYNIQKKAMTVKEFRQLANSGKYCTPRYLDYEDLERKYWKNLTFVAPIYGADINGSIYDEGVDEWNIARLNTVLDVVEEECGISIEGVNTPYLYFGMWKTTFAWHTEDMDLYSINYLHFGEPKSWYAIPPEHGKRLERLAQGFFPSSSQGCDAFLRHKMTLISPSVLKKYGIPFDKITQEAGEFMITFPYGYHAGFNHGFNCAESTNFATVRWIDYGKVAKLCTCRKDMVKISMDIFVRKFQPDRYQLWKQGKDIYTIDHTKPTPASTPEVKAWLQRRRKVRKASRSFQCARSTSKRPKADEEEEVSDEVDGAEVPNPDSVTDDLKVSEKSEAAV
An asterisk follows results filed as active; ? = inconclusive; nt = no result shown; ! = not active in a repeat.

SMILES	CTSL1 counter	H9c2 protect	T cruzi repl	PP5 primary	pCIP destab	JMJD2C inh
COc1ccc(C2CC(c3cccs3)=NN2C(=O)CSC2=NN3CCCC(=O)N=C3S2)cc1 (stereo not drawn)	14	6	10	4	-5	-6
O=C(COC(=O)c1ccc([N+](=O)[O-])s1)Nc1ncc(C(F)(F)F)cc1Cl	34*	38	-12	1	-6	-8
Cc1ccc(S(=O)(=O)N(C)C[C@H]2OCCCC[C@H](C)Oc3ccc(NC(=O)Nc4cccc5ccccc45)cc3C(=O)N([C@@H](C)CO)C[C@H]2C)cc1	nt	-4	nt	nt	nt	nt
Cc1nnc(N/N=C/c2ccccc2O)n1N	20*	-1	-9	2	-9	-45
Cc1ccc(S(=O)(=O)N2CCN(c3cccc(C)c3)CC2)cc1	-5	-10	5	1	-12	2
COc1ccc(OC)c(NC(=O)CSc2nnc(CNC(=O)c3cc(OC)c(OC)c(OC)c3)o2)c1	-2	-2	14	2	7	0
O=C1Nc2ccccc2C1=Nc1ccccc1-c1ccccc1	nt	-13	nt	nt	nt	nt
CCOC(=O)C1CCN(C(=O)C(=O)c2cn(CC(=O)N3CCCCCC3)c3ccccc23)CC1	0	3	62*	2	-5	1
O=c1c2ccc([N+](=O)[O-])cc2ncn1CCOc1ccccc1	3	46	66*	0	-1	14
Cc1nnc(C)n1/N=C/c1cc(Br)cc(Br)c1O	0	78*	8	0	0	-2
CCOc1ccc(C(=O)C(CCC(CN(C)C)C(=O)c2ccc(OCC)cc2)CN(C)C)cc1 (stereo not drawn)	nt	-29	31	nt	7	-2
CN(C)C(=O)CCc1ccc2c3c([nH]c2c1)[C@]1(C)[C@@H](C(=O)N2CCOCC2)C[C@H](CC(=O)NCCN2CCOCC2)C(=O)N1CC3	nt	3	nt	nt	nt	nt
COc1ccc(-c2cc3ccccc3oc2=O)cc1NC(=O)c1ccc([N+](=O)[O-])o1	9	23	56*	1	-10	5
O=C(O)CN1C(=O)C(=O)N(Cc2ccc(Cl)cc2Cl)C1=O	-2	-4	-7	1	-3	11
Cc1nn(CC(N)=O)c(=O)c2ccccc12	-2	-4	58*	1	-2	-25
COC(=O)c1cc(C(=O)OCC(=O)N2c3ccccc3NC(=O)C2(C)C)cc([N+](=O)[O-])c1	0	58*	1	-1	7	6
CCC(C)[C@H](NC(=O)N1CC(=O)Nc2ccccc21)C(=O)N[C@@H](Cc1c[nH]c2ccccc12)C(=O)O (stereo partly drawn)	5	0	-8	1	-6	?
c1ccc(-c2nc(NCc3cccnc3)c3oc4ccccc4c3n2)cc1	2	19	56*	7	10	1
Cc1ccccc1Nc1nc(Cl)nc(NC(C)(C)C)n1	nt	1	nt	nt	nt	nt
Cc1ccc(OCCCN(C)C)c(Br)c1	1	-10	26	-2	-7	5
N#CC1=C(N)Oc2c(ccc3cccnc23)C1c1cccnc1 (stereo not drawn)	3	83*	11	0	0	-36
CCOC(=O)C1(C)CCN1C(=O)c1ccc(OC)c(F)c1 (stereo not drawn)	nt	-4	nt	nt	nt	nt
CN1CCN(c2nc(C#N)cc(-c3ccccc3)n2)CC1	0	17	19	0	-10	-2
Clc1ccc(CN2CCCCCC2)cc1	4	4	8	-1	-34	-9
NC(=NCCCCCCN=C(N)/N=C(\N)Nc1ccc(Cl)cc1)/N=C(\N)Nc1ccc(Cl)cc1	-1	-38	56*!	5	10	-26
SMILES	CTSL1 counter	H9c2 protect	T cruzi repl	PP5 primary	pCIP destab	JMJD2C inh
CCCCc1nc2sc3c(c2c(=O)[nH]1)CCC3	-2	70*	4	-1	-7	-8
O=C(NC1CCCN(Cc2ccc(Cl)cc2)C1)c1cnc2ccccn2c1=O (stereo not drawn)	6	5	23	-2	-10	-3
O=C(CSc1nnc(-c2ccccc2)n1Cc1ccccc1)NNC(=O)c1ccccc1O	0	59*	-7	3	4	14
CCOc1ccc(NC(=O)CC2C(=O)N(C)C(=S)N2CCCc2ccccc2)cc1 (stereo not drawn)	-7	-8	55*	5	-13	-1
Cc1ccc(NC(=O)C2CC(=O)N(C(C)C)C2)cc1Cl (stereo not drawn)	0	-4	-8	0	-3	-1
CCN(Cc1ccncc1)C(=O)c1cc(COc2c(C)cccc2C)on1	-3	0	57*	4	-4	4
O=C(NCc1ccccc1)NC12CC3CC(CC(C3)C1)C2	4	-2	0	2	10	0
Clc1ccccc1/C=N/N1CCN(Cc2ccccc2)CC1	0	-1	3	2	-8	-11
c1ccc(CN2CCC(Nc3nc(-c4cccnc4)nc4ccccc34)CC2)cc1	-2	-7	59*	0	-14	4
Cc1ccc(C)c(N2CCN(C(=O)c3ccc(N4CCCC4=O)cc3)CC2)c1	1	-7	1	1	-3	-5
COc1ccc(-n2nc([N+](=O)[O-])c(=NCCc3ccc(C)cc3)n2O)cc1	-3	-8	50	5	7	14
C/C(=N\NC(=O)c1cc(C2CC2)nc2ccccc12)c1ccc(C)s1	1	1	-8	4	5	-7
CCN1C(=O)[C@H]2[C@H]3CN=C(SCc4ccc(C#N)cc4)N3[C@@](Cc3ccccc3)(C(=O)OC)[C@H]2C1=O	nt	55*	nt	nt	nt	nt
COC(=O)c1ccccc1NC(=O)/C=C/c1cc(OC)c(OC)c(OC)c1	-2	57*	12	6	-2	0
OC[C@@H]1CN(Cc2ccc(-c3ccccc3)cc2)C[C@H](n2cnc3c(N4CCOCC4)ncnc32)O1	nt	-10	nt	nt	nt	nt
O=C(CSc1nnc(-c2cnccn2)n1Cc1ccco1)c1ccc2ccccc2c1	4	-4	5	2	47*	-4
N#Cc1cnn2c(-c3cccc([N+](=O)[O-])c3)ccnc12	nt	3	nt	-1	nt	-3
Cc1nnsc1C(=O)N/N=C/c1ccccc1	4	13	-13	3	-18	32
Nc1ccc(-c2n[nH]c(=O)c3ccccc23)cc1N	-2	80*	7	8	-4	14
CCOC(=O)C1(Cc2cccc(Cl)c2)CCCN(C(=O)c2c(CC)noc2C)C1 (stereo not drawn)	3	6	-9	1	-10	22
Cc1cccn2c(=O)c(/C=C(\C#N)C(=O)NC3CCS(=O)(=O)C3)c(N3CCC(C)CC3)nc12 (stereo not drawn)	17*	3	8	3	3	0
